Reference: ChEMBL document CHEMBL1154044, “5-Nitro-2-furyl derivative actives against Trypanosoma cruzi: preliminary in vivo studies” (Eur J Med Chem, 2009)
Calls of active or inactive are those of the source. The rule behind the calls is not given here.

Columns and labels:
Trypanosoma cruzi [1] = test: Antitrypanosomal activity against Trypanosoma cruzi infected in po dosed CD1 mouse assessed as prevention of amastigote nest in smooth muscle administered daily for 14 days measured on day 45; assay type: functional, organism-based; details: Muscle tissue
How it was run: (§1)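 T. cruzi, a Uruguayan patient isolate, was inoculated intradermally into 2-month-old female CD1 mice (20–22 g). Dosing began on day 15 after parasitaemia was observed. Drugs were suspended in saline:Tween 80 (4:1) and given by intragastric syringe once daily for 14 days, with untreated controls. On day 45 after treatment start, heart and muscle sections were scored by two independent observers for amastigotes and inflammatory infiltrates. Groups had 5–7 mice.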

Mus musculus [2] = test: Toxicity in CD1 mouse lung at 450 mg/kg, po after 3 days by histological study; assay type: organism-based; set-up: dose 450 mg/kg, route oral; details: in vivo, 72 h
How it was run: (§2)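 Healthy female CD1 mice (20–22 g), 5–7 per group, given a single oral (intragastric) or i.p. dose in saline:Tween 80 (4:1) vehicle. Sacrificed on day 3 after ether anaesthesia. Organs fixed in 10% aqueous formalin for histology. Scored against untreated animals from no change to +++ (many changes).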

Mus musculus [3] = test: Toxicity in CD1 mouse assessed as haemoglobin level at 450 mg/kg, po after 3 days; assay type: organism-based; set-up: dose 450 mg/kg, route oral; details: in vivo, 72 h
How it was run: (§3)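 Healthy female CD1 mice (5–7 per group) received a single oral dose of 450 mg/kg or an i.p. dose of 300 mg/kg, with vehicle controls. On day 3 they were sacrificed under ether anaesthesia. Blood was drawn from the subclavian artery and kept at 0 °C in EDTA or heparin. Leukocytes, haemoglobin, haematocrit, GPT and GOT were measured within 24 h and compared with normal ranges.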

Mus musculus [4] = test: Toxicity in CD1 mouse intestine at 300 mg/kg, ip after 3 days by histological study; assay type: organism-based; set-up: dose 300 mg/kg, route intraperitoneal; details: in vivo, 72 h; how it was run: as §2
Mus musculus [5] = test: Toxicity in CD1 mouse assessed as increase in weight respect to day zero at 300 mg/kg, ip after 3 days; assay type: organism-based; set-up: dose 300 mg/kg, route intraperitoneal; details: in vivo, 72 h
How it was run: (§4)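 Healthy 2-month-old female CD1 mice (20–22 g, 5–7 per group) received one dose. Oral doses of 450 or 300 mg/kg were given by intragastric syringe; i.p. doses of 300 or 150 mg/kg by injection. Drugs were suspended in saline:Tween 80 (4:1), and a vehicle-only control was included. Mice were weighed and observed daily for 3 days. Weight change is expressed as percent relative to day zero.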

Mus musculus [6] = test: Toxicity in CD1 mouse lung at 300 mg/kg, ip after 3 days by histological study; assay type: organism-based; set-up: dose 300 mg/kg, route intraperitoneal; details: in vivo, 72 h; how it was run: as §2
Mus musculus [7] = test: Toxicity in CD1 mouse heart at 450 mg/kg, po after 3 days by histological study; assay type: organism-based; set-up: dose 450 mg/kg, route oral; details: in vivo, 72 h; how it was run: as §2
Mus musculus [8] = test: Toxicity in CD1 mouse assessed as leukocyte level at 300 mg/kg, ip after 3 days; assay type: organism-based; set-up: dose 300 mg/kg, route intraperitoneal; details: in vivo, 72 h; how it was run: as §3
Mus musculus [9] = test: Toxicity in CD1 mouse assessed as haemoglobin level at 300 mg/kg, ip after 3 days; assay type: organism-based; set-up: dose 300 mg/kg, route intraperitoneal; details: in vivo, 72 h; how it was run: as §3
Mus musculus [10] = test: Toxicity in CD1 mouse assessed as survival at 450 mg/kg, po after 3 days; assay type: organism-based; set-up: dose 450 mg/kg, route oral; details: in vivo, 72 h
How it was run: (§5)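 Healthy 2-month-old female CD1 mice (20–22 g), groups of 5–7, given one oral dose by intragastric syringe or one i.p. injection. Compound suspended in saline:Tween 80 (4:1) with sonication just before dosing; vehicle-treated controls included. Weighed and observed daily over 3 days for skin, physical aspect, activity and faeces; survival recorded at day 3.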

Mus musculus [11] = test: Toxicity in CD1 mouse assessed as glutamic-pyruvate transaminase level at 450 mg/kg, po after 3 days; assay type: organism-based; set-up: dose 450 mg/kg, route oral; details: in vivo, 72 h; how it was run: as §3
Mus musculus [12] = test: Toxicity in CD1 mouse kidney at 300 mg/kg, ip after 3 days by histological study; assay type: organism-based; set-up: dose 300 mg/kg, route intraperitoneal; details: in vivo, 72 h; how it was run: as §2
Mus musculus [13] = test: Toxicity in CD1 mouse assessed as glutamic-oxalacetate transaminase level at 450 mg/kg, po after 3 days; assay type: organism-based; set-up: dose 450 mg/kg, route oral; details: in vivo, 72 h; how it was run: as §3
Mus musculus [14] = test: Toxicity in CD1 mouse liver at 450 mg/kg, po after 3 days by histological study; assay type: organism-based; set-up: dose 450 mg/kg, route oral; details: in vivo, 72 h; how it was run: as §2
Mus musculus [15] = test: Toxicity in CD1 mouse assessed as increase in weight respect to day zero at 450 mg/kg, po after 3 days; details: in vivo, 72 h
Mus musculus [16] = test: Toxicity in CD1 mouse intestine at 450 mg/kg, po after 3 days by histological study; assay type: organism-based; set-up: dose 450 mg/kg, route oral; details: in vivo, 72 h; how it was run: as §2
Mus musculus [17] = test: Toxicity in CD1 mouse brain at 450 mg/kg, po after 3 days by histological study; assay type: organism-based; set-up: dose 450 mg/kg, route oral; details: in vivo, 72 h; how it was run: as §2
Trypanosoma cruzi [18] = test: Antitrypanosomal activity against Trypanosoma cruzi infected in po dosed CD1 mouse assessed as prevention of amastigote nest in heart administered daily for 14 days measured on day 45; assay type: functional, organism-based; how it was run: as §1
Mus musculus [19] = test: Toxicity in CD1 mouse brain at 300 mg/kg, ip after 3 days by histological study; assay type: organism-based; set-up: dose 300 mg/kg, route intraperitoneal; details: in vivo, 72 h; how it was run: as §2
Trypanosoma cruzi [20] = test: Antitrypanosomal activity against Trypanosoma cruzi infected in po dosed CD1 mouse assessed as prevention of inflammatory infiltrates in heart administered daily for 14 days measured on day 45; assay type: functional, organism-based; how it was run: as §1
Mus musculus [21] = test: Toxicity in CD1 mouse assessed as survival at 300 mg/kg, ip after 3 days; assay type: organism-based; set-up: dose 300 mg/kg, route intraperitoneal; details: in vivo, 72 h; how it was run: as §5
Trypanosoma cruzi [22] = test: Antitrypanosomal activity against Trypanosoma cruzi infected in po dosed CD1 mouse assessed as prevention of inflammatory infiltrates in smooth muscle administered daily for 14 days measured on day 45; assay type: functional, organism-based; details: Muscle tissue; how it was run: as §1
Mus musculus [23] = test: Toxicity in CD1 mouse heart at 300 mg/kg, ip after 3 days by histological study; assay type: organism-based; set-up: dose 300 mg/kg, route intraperitoneal; details: in vivo, 72 h; how it was run: as §2
Mus musculus [24] = test: Toxicity in CD1 mouse assessed as leukocyte level at 450 mg/kg, po after 3 days; assay type: organism-based; set-up: dose 450 mg/kg, route oral; details: in vivo, 72 h; how it was run: as §3
Mus musculus [25] = test: Toxicity in CD1 mouse assessed as glutamic-pyruvate transaminase level at 300 mg/kg, ip after 3 days; assay type: organism-based; set-up: dose 300 mg/kg, route intraperitoneal; details: in vivo, 72 h; how it was run: as §3
Mus musculus [26] = test: Toxicity in CD1 mouse kidney at 450 mg/kg, po after 3 days by histological study; assay type: organism-based; set-up: dose 450 mg/kg, route oral; details: in vivo, 72 h; how it was run: as §2
Mus musculus [27] = test: Toxicity in CD1 mouse assessed as glutamic-oxalacetate transaminase level at 300 mg/kg, ip after 3 days; assay type: organism-based; set-up: dose 300 mg/kg, route intraperitoneal; details: in vivo, 72 h; how it was run: as §3
Trypanosoma cruzi [28] = test: Growth inhibition of Trypanosoma cruzi Tulahuen 2 epimastigote at 5 uM after 5 days; assay type: functional; details: Trypanosoma cruzi, Tulahuen 2, 120 h; read-out: GI
Mus musculus [29] = test: Toxicity in CD1 mouse liver at 300 mg/kg, ip after 3 days by histological study; assay type: organism-based; set-up: dose 300 mg/kg, route intraperitoneal; details: in vivo, 72 h; how it was run: as §2
Mus musculus [30] = test: Toxicity in CD1 mouse assessed as survival at 300 mg/kg, po after 3 days; assay type: organism-based; set-up: dose 300 mg/kg, route oral; details: in vivo, 72 h; how it was run: as §5
Mus musculus [31] = test: Toxicity in CD1 mouse assessed as hematocrite level at 300 mg/kg, ip after 3 days; assay type: organism-based; set-up: dose 300 mg/kg, route intraperitoneal; details: in vivo, 72 h; how it was run: as §3
Mus musculus [32] = test: Toxicity in CD1 mouse assessed as hematocrite level at 450 mg/kg, po after 3 days; assay type: organism-based; set-up: dose 450 mg/kg, route oral; details: in vivo, 72 h; how it was run: as §3
Mus musculus [33] = test: Toxicity in CD1 mouse assessed as decrease in weight respect to day zero at 450 mg/kg, po after 3 days; assay type: organism-based; set-up: dose 450 mg/kg, route oral; scale not given: the % may be the effect or the level left; details: in vivo, 72 h; how it was run: as §4
Mus musculus [34] = test: Toxicity in CD1 mouse assessed as decrease in weight respect to day zero at 300 mg/kg, ip after 3 days; assay type: organism-based; set-up: dose 300 mg/kg, route intraperitoneal; scale not given: the % may be the effect or the level left; details: in vivo, 72 h; how it was run: as §4
Mus musculus [35] = test: Toxicity in CD1 mouse assessed as decrease in weight respect to day zero at 300 mg/kg, po after 3 days; assay type: organism-based; set-up: dose 300 mg/kg, route oral; scale not given: the % may be the effect or the level left; details: in vivo, 72 h; how it was run: as §4

Compound	Activity (Mus musculus [2])	Activity (Mus musculus [3])	Activity (Mus musculus [4])	Activity (Mus musculus [6])	Activity (Mus musculus [7])	Activity (Mus musculus [8])	Activity (Mus musculus [9])	Activity (Mus musculus [10])	Activity (Mus musculus [11])	Activity (Mus musculus [12])	Activity (Mus musculus [13])	Activity (Mus musculus [14])	Activity (Mus musculus [16])	Activity (Mus musculus [17])	Activity (Mus musculus [19])	Activity (Mus musculus [21])	Activity (Mus musculus [23])	Activity (Mus musculus [24])	Activity (Mus musculus [25])	Activity (Mus musculus [26])	further results
CCCCCCNC(=O)N/N=C/C=C/c1ccc([N+](=O)[O-])o1	Non-toxic	16.3 g/dL	Non-toxic	Non-toxic	Non-toxic	31700 µL⁻¹	12.8 g/dL	Non-toxic	29.4 IU/L	Toxic	94.1 IU/L	Toxic	Non-toxic	Non-toxic	Non-toxic	Non-toxic	Non-toxic	32400 µL⁻¹	76.2 IU/L	Non-toxic	Activity (Trypanosoma cruzi [1]): Active; Activity (Mus musculus [5]): 8%; Activity (Mus musculus [15]): 21%; Activity (Trypanosoma cruzi [18]): Active; Activity (Trypanosoma cruzi [20]): Active; Activity (Trypanosoma cruzi [22]): Active; Activity (Mus musculus [27]): 109 IU/L; inhibition of growth at 5 µM (Trypanosoma cruzi [28]): 82%; Activity (Mus musculus [29]): Toxic
CC1CS(=O)(=O)CCN1/N=C/c1ccc([N+](=O)[O-])o1 (stereo not drawn) [NIFURTIMOX]	Non-toxic	13.5 g/dL	Non-toxic	Non-toxic	Non-toxic	5100 µL⁻¹	13.2 g/dL	Non-toxic	49 IU/L	Non-toxic	162 IU/L	Toxic	Non-toxic	Non-toxic	Non-toxic	Non-toxic	Non-toxic	6700 µL⁻¹	32.5 IU/L	Toxic	Activity (Mus musculus [30]): Non-toxic; Activity (Mus musculus [31]): 39.3%; Activity (Mus musculus [32]): 42.4%; Activity (Mus musculus [33]): 6%; Activity (Mus musculus [34]): 3%; Activity (Mus musculus [35]): 0%; Activity (Mus musculus [27]): 177 IU/L; inhibition of growth at 5 µM (Trypanosoma cruzi [28]): 46%; Activity (Mus musculus [29]): Toxic
